Assay results taken from ChEMBL document CHEMBL1123936, “Synthesis and biological evaluation of acyclic neplanocin analogues” (1987).
≈ marks a conversion by molar mass, not a printed value.

Assays:
Type in all cases: functional
Human alphaherpesvirus 1 [1] = assay: Compound was evaluated for antiviral activity against HSV-1 reported as ED50 value; conditions: read-out: ED50 (the source's name)
Method in brief: (§1)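 CPE inhibition assay in pregrown Vero cell monolayers infected with HSV-1 (strain 377) or HSV-2 (strain HF). Virus-induced cytopathogenic effect was scored quantitatively. Virus rating weighs the degree of CPE inhibition against cytotoxicity to the host cells, following a modified Ehrlich et al. method.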

Human alphaherpesvirus 2 [2] = assay: Compound was evaluated for antiviral activity against HSV-2 reported as ED50 value; conditions: read-out: ED50 (the source's name); method in brief: as §1
Human alphaherpesvirus 1 [3] = assay: Compound was evaluated for antiviral activity against HSV-1 reported as virus rating; method in brief: as §1
Human alphaherpesvirus 2 [4] = assay: Compound was evaluated for antiviral activity against HSV-2 reported as virus rating; method in brief: as §1
P388 = assay: Compound was evaluated for growth inhibition of P-388 lymphoid leukemia cells; conditions: Mus musculus, read-out: ED50 (the source's name)
Method in brief: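 P-388 mouse lymphoid leukemia cells were seeded at 4×10^5 per tube in Fischer's medium with 10% horse serum. Twofold compound dilutions were run in duplicate tubes, stoppered, and held at a 30° angle at 37 °C for 72 h without agitation, rotated twice daily. Cells were counted by hemocytometer. Percent inhibition was taken against controls, with counts corrected for the inoculum.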

EC50 (Human alphaherpesvirus 1 [1]) [µg/mL]	EC50 (Human alphaherpesvirus 2 [2]) [µg/mL]	EC50 (P388) [µg/mL]	SMILES	VR (Human alphaherpesvirus 1 [3])	VR (Human alphaherpesvirus 2 [4])
172 (≈ 778 µM)	219 (≈ 990 µM)	–	Nc1nc(O)c2ncn(C/C=C/CO)c2n1	1.5	0.9
–	–	5 (≈ 22.4 µM)	Nc1ncnc2c1ncn2C/C=C/CCl	–	–
12.3 (≈ 54.6 µM)	4.8 (≈ 21.3 µM)	–	Nc1nc2c(ncn2COCCO)c(=O)[nH]1 [ACYCLOVIR]	6.3	4.8
–	–	–	Nc1ncnc2c1ncn2[C@@H]1O[C@H](CO)[C@@H](O)[C@@H]1O [VIDARABINE]	2	1.4
